Holding throughout (type): functional, cell-based
In assay [1] the target is T1, Glycine receptor subunit alpha-1 (Homo sapiens, UniProt P23415).
T1 sequence (P23415 whole entry): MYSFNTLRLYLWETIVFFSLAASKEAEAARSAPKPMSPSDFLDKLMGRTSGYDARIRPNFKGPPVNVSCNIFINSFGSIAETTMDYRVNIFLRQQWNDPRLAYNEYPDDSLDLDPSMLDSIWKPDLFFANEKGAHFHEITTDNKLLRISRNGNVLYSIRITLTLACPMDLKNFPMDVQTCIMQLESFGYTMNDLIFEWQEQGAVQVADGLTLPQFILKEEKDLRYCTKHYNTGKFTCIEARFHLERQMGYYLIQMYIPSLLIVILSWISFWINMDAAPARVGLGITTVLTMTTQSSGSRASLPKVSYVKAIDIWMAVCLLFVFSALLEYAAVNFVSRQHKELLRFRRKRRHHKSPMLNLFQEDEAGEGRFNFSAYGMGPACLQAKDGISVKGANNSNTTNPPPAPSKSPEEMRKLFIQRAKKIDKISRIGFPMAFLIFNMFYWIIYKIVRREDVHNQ
Nature of the assay: Agonist activity at human recombinant alpha 1 GlyR expressed in HEK293 cells assessed as potentiation of glycine current by whole cell patch clamp assay. On the technique in general: In patch-clamp work, channel activity is measured electrically.

In assay [2] the target is T2, Glycine receptor subunit alpha-3 (Homo sapiens, UniProt O75311).
T2 sequence (O75311 whole entry): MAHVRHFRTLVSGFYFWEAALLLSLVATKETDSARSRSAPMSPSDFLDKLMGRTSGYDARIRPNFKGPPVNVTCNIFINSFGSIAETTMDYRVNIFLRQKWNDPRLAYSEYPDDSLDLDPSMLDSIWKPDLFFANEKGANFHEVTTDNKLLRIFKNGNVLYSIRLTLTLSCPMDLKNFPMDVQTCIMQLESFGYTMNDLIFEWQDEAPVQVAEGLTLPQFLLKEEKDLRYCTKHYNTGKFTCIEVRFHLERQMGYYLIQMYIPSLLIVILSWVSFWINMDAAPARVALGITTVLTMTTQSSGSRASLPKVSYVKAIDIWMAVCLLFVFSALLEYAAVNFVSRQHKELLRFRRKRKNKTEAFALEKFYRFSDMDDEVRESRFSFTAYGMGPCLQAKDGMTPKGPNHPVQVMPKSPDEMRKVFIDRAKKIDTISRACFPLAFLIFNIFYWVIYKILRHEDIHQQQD
Nature of the assay: Agonist activity at human recombinant alpha 3 GlyR expressed in HEK293 cells assessed as potentiation of glycine current by whole cell patch clamp assay.

For assay [3], the target named is T1, Glycine receptor subunit alpha-1. Kind of assay: (§1) Antagonist activity at human recombinant alpha 1 GlyR expressed in HEK293 cells assessed as inhibition of glycine current influx by whole cell patch clamp assay.
The target of assay [4] is T2, Glycine receptor subunit alpha-3. Kind of assay: Antagonist activity at human recombinant alpha 3 GlyR expressed in HEK293 cells assessed as inhibition of glycine current influx by whole cell patch clamp assay.
Assay [5] deals with T3, Glycine receptor subunit alpha-1 (Homo sapiens) (UniProt P23415).
T3 sequence (whole entry): T1 sequence (P23415 whole entry)
The assay is described as §1.

Assay [6] concerns the target T4, Glycine receptor subunit alpha-2 (Homo sapiens) (UniProt P23416).
T4 sequence (whole entry): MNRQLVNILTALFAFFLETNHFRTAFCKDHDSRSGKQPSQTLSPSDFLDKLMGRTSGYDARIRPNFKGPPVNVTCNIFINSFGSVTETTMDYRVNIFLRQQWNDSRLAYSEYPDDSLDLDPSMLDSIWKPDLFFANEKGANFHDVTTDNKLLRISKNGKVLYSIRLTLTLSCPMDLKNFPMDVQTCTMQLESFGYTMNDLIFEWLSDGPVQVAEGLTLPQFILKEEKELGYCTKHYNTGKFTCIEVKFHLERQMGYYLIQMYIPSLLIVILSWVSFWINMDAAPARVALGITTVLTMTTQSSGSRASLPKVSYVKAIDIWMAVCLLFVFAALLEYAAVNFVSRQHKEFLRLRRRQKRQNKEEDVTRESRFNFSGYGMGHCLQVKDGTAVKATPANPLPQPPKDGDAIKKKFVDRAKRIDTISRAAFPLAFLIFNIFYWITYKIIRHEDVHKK
Kind of assay: Antagonist activity at human recombinant alpha 2 GlyR expressed in HEK293 cells assessed as inhibition of glycine current influx by whole cell patch clamp assay. In outline:
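HEK293 cells transiently expressing α2 GlyR, recorded by conventional whole-cell patch clamp. Current was activated with EC20 glycine (50 µM), and compound was applied at 10 µM together with glycine. Response is expressed as % of control glycine current, averaged from six cells.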

For assay [7], the target named is T3, Glycine receptor subunit alpha-1 (Homo sapiens). Kind of assay: Antagonist activity at human recombinant alpha 1 GlyR expressed in HEK293 cells assessed as inhibition of glycine current influx up to 30 uM by whole cell patch clamp assay.
Assay [8] has the same target. Nature of the assay: Agonist activity at human recombinant alpha 1 GlyR expressed in HEK293 cells assessed as potentiation of glycine current at 100 uM by whole cell patch clamp assay relative to EC20 glycine maximum response.
Assay [9] addresses T5, Glycine receptor subunit alpha-3 (Homo sapiens) (UniProt O75311).
T5 sequence (whole entry): T2 sequence (O75311 whole entry)
Kind of assay: Agonist activity at human recombinant alpha 3 GlyR expressed in HEK293 cells assessed as potentiation of glycine current up to 100 uM by whole cell patch clamp assay.

Assay [10] addresses T5, Glycine receptor subunit alpha-3 (Homo sapiens). Kind of assay: Agonist activity at human recombinant alpha 3 GlyR expressed in HEK293 cells assessed as potentiation of glycine current at 100 uM by whole cell patch clamp assay relative to EC20 glycine maximum response.
Assay [11] deals with T3, Glycine receptor subunit alpha-1 (Homo sapiens). Kind of assay: Agonist activity at human recombinant alpha 1 GlyR expressed in HEK293 cells assessed as potentiation of glycine current up to 100 uM by whole cell patch clamp assay.
The target is the same in assay [12]. Nature of the assay: Agonist activity at human recombinant alpha 1 GlyR expressed in HEK293 cells assessed as potentiation of glycine current at 1 to 10 uM by whole cell patch clamp assay.
Assay [13] has as its target T4, Glycine receptor subunit alpha-2 (Homo sapiens). Nature of the assay: Antagonist activity at human recombinant alpha 2 GlyR expressed in HEK293 cells assessed as inhibition of glycine current influx at 10 uM by whole cell patch clamp assay.

Activity calls are given as the source filed them. The rule behind the calls is not given here.

In general, EC50 refers to the concentration that produces a half-maximal response. By IC50 is commonly meant the concentration that gives 50% inhibition. Turning to `CCOC(=O)C(O)(C[C@@H](C)CCC/C(C)=C/CC/C(C)=C/CCC1=CCN(CC(=O)O)C1=O)C(C)(O)C(=O)O` (stereo partly specified) [IRCINIALACTAM D], the EC50 entry in assay [1] (hek293) and in assay [2] was “Not Active” each time. Moreover, the IC50 result in [3] was “Not Active”; in assay [4] (read-out: IC50) it was 30 µM.
In the case of `CC1=C(O)/C(=C/[C@@H](C)CCC/C(C)=C\CC/C(C)=C/CCc2ccoc2)OC1=O`, the EC50 entry in assay [1] (hek293) and in [2] was “Not Active” each time. Besides, the IC50 result in assay [3] and in assay [4] (hek293) was “Not Active” throughout.
Turning to `C/C(=C\CCC1=CCN(CC(=O)O)C1=O)CC/C=C(\C)CCC[C@@H](C)CC(=O)O`, the EC50 result in assay [1] (hek293) and in assay [2] was “Not Active” throughout. Also, the IC50 entry was “Not Active” in assay [3] and 30 µM in [4] (read-out: IC50).
For `CCCCCCC(C)(C)c1cc(O)c2c(c1)OC(C)(C)[C@@H]1CC=C(CO)C[C@@H]21`, the result in [5] and in [6] was Active. For the same compound, the outcome in assay [7] was inactive.
As for `CC1=C(O)/C(=C/[C@@H](C)CCC/C(C)=C/CCC(C)(O)CCCC2=CC(=O)N(CC(=O)O)C2)OC1=O` (stereo partly specified) [8-HYDROXYIRCINIALACTAM B], the EC50 in assay [1] (read-out: EC50) was 0.5 µM. For the same compound, the Activity in [8] was found to be 330%; in [10] it was 183%. For the same compound, the outcome in assay [9] was inactive. For the same compound, the IC50 result in assay [3] and in assay [4] (hek293) was “Not Active” throughout.
Take `CC1=C(O)/C(=C/[C@@H](C)CCC/C(C)=C/CC/C(C)=C/CCc2ccoc2)OC1=O`: the EC50 result in [1] (hek293) and in assay [2] was “Not Active” throughout. Moreover, the IC50 result in assay [3] and in assay [4] (hek293) was “Not Active” throughout.
Turning to `CC1=C(O)/C(=C/[C@@H](C)CCC/C(C)=C/CC/C(C)=C/CCC2=CCN(CC(=O)O)C2=O)OC1=O` [IRCINIALACTAM A], the Activity in assay [8] was 140%. Also, the result in assay [11] was inactive. Besides, in [2], the EC50 entry was “Not Active”. Besides, the IC50 entry in assay [3] is “Not Active”; in [4] (read-out: IC50), 30 µM.
For `Cc1c(C(=O)c2cccc3ccccc23)c2cccc3c2n1[C@H](CN1CCOCC1)CO3`, the result in assay [5] and in assay [6] was Active. Besides, in [7], the outcome was inactive.
`CC1=C(O)/C(=C/C(C)/C=C/C=C(\C)CCCc2coc(Cc3ccoc3)c2)OC1=O` (stereo unspecified) [COMETIN A]: the EC50 result in [1] (hek293) and in assay [2] was “Not Active” each time. Besides, the IC50 result in assay [3] and in assay [4] (hek293) was “Not Active” in each case.
On to `C/C(=C\CCC1=CCN(CC(=O)O)C1=O)CC/C=C(\C)CCC[C@H](C)CC(=O)O` [IRCINIALACTAM C], for which the EC50 entry in assay [1] (hek293) and in assay [2] was “Not Active” each time. The figures for the IC50 entry in [3] and in [4] (read-out: IC50) were “Not Active” and 30 µM, respectively.
With `CC1=C(O)/C(=C/C(C)/C=C/C=C(\C)CCCC(C)CCCc2ccoc2)OC1=O` (stereo unspecified), the EC50 result in assay [1] (hek293) and in assay [2] was “Not Active” in each case. Besides, the IC50 entry in assay [3] and in assay [4] (hek293) was “Not Active” each time.
With `CC(C)(C)C1(O)CC[S+]([O-])CC1` (stereo unspecified), in [12], the Activity turned out to be 135%.
On to `CC1=C(O)/C(=C/[C@@H](C)CCC/C(C)=C/CCC(C)(O)CCCC2=CCN(CC(=O)O)C2=O)OC1=O` (stereo partly specified) [8-HYDROXYIRCINIALACTAM A], for which the Activity in assay [8] was 217%. Also, the result in assay [11] was inactive. Further, the EC50 result in assay [2] was “Not Active”. The IC50 entry in assay [3] and in assay [4] (hek293) was “Not Active” throughout.
By inhibition is commonly meant how much of the control response was suppressed. Take `CC1=C(O)/C(=C/[C@@H](C)CCC/C(C)=C/CCC(C)(O)CCCc2ccoc2)OC1=O` (stereo partly specified): the results for the EC50 in assay [1] (read-out: EC50) and in assay [2] were 1.2 µM and “Not Active”, respectively. For the same compound, the Activity in assay [8] amounted to 215%. The IC50 entry in assay [3] is “Not Active”; in assay [4] (read-out: IC50), 7 µM. The inhibition in assay [13] is 87%. Also, in [7], the outcome was Active.
For `CCCCCCC(C)(C)c1cc(OC)c([C@H]2C=C(CO)[C@@H]3C[C@H]2C3(C)C)c(OC)c1`, the result in assay [5] and in assay [6] was Active. In addition, the result in assay [7] was inactive.

Values taken from ChEMBL document CHEMBL1156225, “Ircinialactams: subunit-selective glycine receptor modulators from Australian sponges of the family Irciniidae” (Bioorg Med Chem, 2010).
